What was measured:
[1] = biological target: T1, Glycine receptor subunit alpha-1 (Rattus norvegicus, UniProt P07727); experiment: Inhibitory concentration required to inhibit [3H]strychnine binding to […] of rat spinal cord membranes.
T1 sequence (P07727 whole entry): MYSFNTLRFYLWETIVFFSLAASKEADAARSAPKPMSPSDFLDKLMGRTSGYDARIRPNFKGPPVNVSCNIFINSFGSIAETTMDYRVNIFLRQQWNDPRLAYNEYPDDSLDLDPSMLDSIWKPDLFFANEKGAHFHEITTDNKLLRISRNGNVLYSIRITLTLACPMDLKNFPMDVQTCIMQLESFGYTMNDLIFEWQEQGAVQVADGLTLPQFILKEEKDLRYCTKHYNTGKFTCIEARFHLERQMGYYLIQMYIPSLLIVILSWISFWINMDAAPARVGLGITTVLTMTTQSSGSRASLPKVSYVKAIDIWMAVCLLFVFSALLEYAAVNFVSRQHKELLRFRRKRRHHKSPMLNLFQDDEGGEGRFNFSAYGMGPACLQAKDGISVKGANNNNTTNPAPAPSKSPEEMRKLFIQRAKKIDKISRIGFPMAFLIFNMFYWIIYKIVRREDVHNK

Mus musculus [2] = organism: Mus musculus; experiment: Change in input resistance of cultured spinal cord neurons produced at a dose 100 uM+100 uM tetrodotoxin; format: functional
Mus musculus [3] = organism: Mus musculus; experiment: Change in input resistance of cultured spinal cord neurons produced at a dose 1 mM+100 uM tetrodotoxin; format: functional
Mus musculus [4] = organism: Mus musculus; experiment: Change in input resistance of cultured spinal cord neurons produced at a dose 100 uM; format: functional
[5] = biological target: T1, Glycine receptor subunit alpha-1; experiment: Inhibitory concentration required to inhibit [3H]strychnine binding to […]
Outline: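 [3H]Strychnine displacement; IC50 obtained by nonlinear curve fitting to a Langmuir isotherm.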

Mus musculus [6] = organism: Mus musculus; experiment: Change in input resistance of cultured spinal cord neurons produced at a dose 1 mM; format: functional
Mus musculus [7] = organism: Mus musculus; experiment: Change in input resistance of cultured spinal cord neurons produced at a dose 1 mM+100 uM strychnine; format: functional
Mus musculus [8] = organism: Mus musculus; experiment: Change in input resistance of cultured spinal cord neurons produced at a dose 100 uM tetrodotoxin; format: functional
[9] = Ability to displace [3H]strychnine-sensitive glycine receptor binding to rat spinal cord membranes; at 100 uM
Mus musculus [10] = organism: Mus musculus; experiment: Change in input resistance of cultured spinal cord neurons produced at a dose 1 mM+100 uM bicuculline+3 uMtetrodotoxin; format: functional
Mus musculus [11] = organism: Mus musculus; experiment: Change in input resistance of cultured spinal cord neurons produced at a dose 100 uM+100 uM bicuculline+3 uM tetrodotoxin; format: functional

C[C@@H](N)C(=O)O [D-ALANINE]
IC50 [1]: 90.9 µM

O=C(O)C1CNC1
Activity (Mus musculus [2]): 10.7% | Activity (Mus musculus [3]): 71.7% | Activity (Mus musculus [4]): 9.4% | IC50 [5]: 23.7 µM | Activity (Mus musculus [6]): 83.1% | Activity (Mus musculus [7]): 37.7%

O=C(O)[C@@H]1CCCN1 (stereo in doubt) [PROLINE]
IC50 [5]: 414 µM

O=C(O)C1C=CCN1 (stereo not given)
IC50 [5]: 242 µM

O=C(O)[C@@H]1CCCN1 (stereo in doubt; 8) [PROLINE]
IC50 [5]: 17.2 µM

NCCC(=O)O [BETA-ALANINE]
IC50 [1]: 11.6 µM

C[C@H](N)C(=O)O [ALANINE]
IC50 [5]: 198 µM

O=C(O)C1CCN1 (stereo not given)
IC50 [5]: 399 µM

O=C(O)C1=CCNC1
Activity (Mus musculus [3]): 37.2% | Activity (Mus musculus [4]): 22.7% | Activity (Mus musculus [8]): 5.1% | IC50 [5]: 7.9 µM | Activity (Mus musculus [6]): 60.4% | Activity (Mus musculus [7]): 4.7%

O=C(O)c1cc[nH]c1
inhibition [9]: 46%

O=C(O)C1CCNCC1 [ISONIPECOTIC ACID]
Activity (Mus musculus [4]): 19.2% | IC50 [5]: 94.1 µM | Activity (Mus musculus [6]): 73.6% | Activity (Mus musculus [10]): 0.1% | Activity (Mus musculus [11]): 3%
